Reference: ChEMBL document CHEMBL1136789, “Synthesis and biological evaluation of new 2-(4,5-dihydro-1H-imidazol-2-yl)-3,4-dihydro-2H-1,4-benzoxazine derivatives” (J Med Chem, 2003)
The source made the active and inactive calls. The calls are words filed in the database; no cut-off is given here.

What was measured:
[1] = In vitro alpha-1 adrenergic receptor binding affinity was determined on calf frontal cortex membrane preparation; format: tissue-based, Bos taurus
Summary of the method: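 Calf frontal cortex membranes (0.5 mg protein/mL) incubated 40 min at 25 °C with 0.5 nM [3H]prazosin in 50 mM phosphate buffer with 10 mM MgCl2. Competitors at 10^-9 to 10^-4 M. Nonspecific binding set with 10 µM phentolamine. Stopped by rapid vacuum filtration through glass fibre filters, then washed three times with ice-cold buffer. Ki reported.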

[2] = In vitro alpha-2 adrenergic receptor binding affinity was determined on calf frontal cortex membrane preparation; format: tissue-based, Bos taurus
[3] = test system: Rattus norvegicus; assay: Effect (25 mg/kg ip) on heart rate in anesthetized spontaneously hypertensive rats; format: functional
Summary of the method: (§1)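 Adult male SHR anaesthetised with sodium pentobarbital 50 mg/kg ip, left carotid catheter filled with heparinised saline. BP and HR (HR from pulse pressure) stabilised ≥40 min before a single ip dose, n=6/group. Vehicle 0.5% carboxymethylcellulose in water, 2.5 mL/kg. Recorded over 90 min. Output is the maximal change in MAP (mmHg) and HR (bpm) from pre-dose baseline, also as %. Repeated-measures ANOVA with Dunnett's tests.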

[4] = test system: Rattus norvegicus; assay: Effect (25 mg/kg ip) on mean arterial blood pressure in anesthetized spontaneously hypertensive rats; format: functional; summary of the method: as §1
[5] = test system: Rattus norvegicus; assay: Effect at (25 mg/kg, ip) on heart rate in anesthetized spontaneously hypertensive rats; format: functional; summary of the method: as §1
[6] = molecular target: imidazoline I2 binding site (Oryctolagus cuniculus); assay: In vitro binding affinity determined against imidazoline receptor I-2 using rabbit kidney preparation
[7] = test system: Rattus norvegicus; assay: Effect after 30 mg/kg, po, on heart rate in conscious spontaneously hypertensive rats; format: functional
Summary of the method: (§2)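 Studied conscious 24 h after surgery. Dosed by oral gavage after ≥40 min stabilisation, n=6/group. Vehicle 0.5% carboxymethylcellulose, 5 mL/kg. MAP and HR recorded over 24 h. Output is the maximal change from baseline (mmHg, bpm, %). Repeated-measures ANOVA with Dunnett's tests.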

[8] = test system: Rattus norvegicus; assay: Effect after 30 mg/kg, po, on mean arterial blood pressure in conscious spontaneously hypertensive rats; format: functional; summary of the method: as §2
[9] = test system: Rattus norvegicus; assay: Effect after 100 mg/kg, po, on heart rate in conscious spontaneously hypertensive rats; format: functional; summary of the method: as §2
[10] = test system: Rattus norvegicus; assay: Effect after 10 mg/kg, po, on mean arterial blood pressure in conscious spontaneously hypertensive rats; format: functional; summary of the method: as §2
[11] = test system: Rattus norvegicus; assay: Effect after 10 mg/kg, po, on heart rate in conscious spontaneously hypertensive rats; format: functional; summary of the method: as §2
[12] = test system: Rattus norvegicus; assay: Effect after 100 mg/kg, po, on mean arterial blood pressure in conscious spontaneously hypertensive rats; format: functional; summary of the method: as §2
[13] = test system: Rattus norvegicus; assay: Effect at 25 mg/kg, ip, on mean arterial blood pressure in anesthetized spontaneously hypertensive rats; lethal at 12.5 mg; toxic at 5 mg; inactive at 0.5 mg; format: functional, organism-based; set-up: dose 25 mg/kg

Row | SMILES | Ki [1] | Ki [2] | Variation [3] | Max delta MAP [4] | Variation [4] | Max delta HR [5] | further results
1 | COC(=O)c1ccc2c(c1)N(C)CC(C1=NCCN1)O2 (centres undefined) | > 10 µM | 7500 nM | – | – | – | – | –
2 | CCCN1CC(C2=NCCN2)Oc2ccccc21 (centres undefined) | > 10 µM | 132 nM | -27% | -26 mmHg | -14% | -90 beats min-1 | Ki [6]: 160 nM
3 | CN1CC(C2=NCCN2)Oc2ccc(F)cc21 (stereo in doubt; (+)4h) | 2.54 µM | 68.2 nM | -25% | -50 mmHg | -28% | -85 beats min-1 | –
4 | COc1cc(=O)n2c3c(cccc13)OC(C1=NCCN1)C2 (centres undefined) | > 10 µM | 13000 nM | 4% | -9 mmHg | -5% | 13 beats min-1 | –
5 | Cc1ccc2c(c1)OC(C1=NCCN1)CN2C (centres undefined) | 1 µM | 30 nM | -19% | -34 mmHg | -20% | -60 beats min-1 | –
6 | Cc1cccc2c1OC(C1=NCCN1)CN2C (centres undefined) | > 1 µM | 7.3 nM | -25% | -24 mmHg | -13% | -79 beats min-1 | –
7 | CN1CC(C2=NCCN2)Oc2cc3c(cc21)CCCC3 (centres undefined) | > 10 µM | 98 nM | -17% | -15 mmHg | -9% | -53 beats min-1 | –
8 | CCOCc1ccc2c(c1)N(C)CC(C1=NCCN1)O2 (centres undefined) | > 10 µM | > 1000 nM | – | – | – | – | –
9 | CN1CC(C2=NCCN2)Oc2ccc(F)cc21 (single isomer, unassigned; (-)) | > 1 µM | 32.9 nM | -45% | -55 mmHg | -31% | -143 beats min-1 | –
10 | CCCC1(C2=NCCN2)CN(C)c2ccccc2O1 (centres undefined) | > 1 µM | > 1000 nM | -17% | 22 mmHg | 11% | -56 beats min-1 | –
11 | Cc1ccc2c3c1CCCN3CC(C1=NCCN1)O2 (centres undefined) | > 10 µM | 230 nM | -25% | -17 mmHg | -9% | -79 beats min-1 | –
12 | CN1CC(C)(C2=NCCN2)Oc2ccccc21 (centres undefined) | > 1 µM | > 1000 nM | -11% | -17 mmHg | -9% | -37 beats min-1 | –
13 | CN1CC(C2=NCCN2)Oc2ccc(Cl)cc21 (centres undefined) | 1.46 µM | 52.5 nM | -32% | -53 mmHg | -28% | -96 beats min-1 | Max delta HR [7]: -40 beats min-1; Variation [7]: 11%; Max delta MAP [8]: -47 mmHg; Variation [8]: -24%
14 | c1ccc2c(c1)NCC(C1=NCCN1)O2 (centres undefined) | > 10 µM | > 10000 nM | -3% | -17 mmHg | -9% | -8 beats min-1 | –
15 | c1cc2c3c(c1)OC(C1=NCCN1)CN3CCCC2 (centres undefined) | 4.6 µM | 2150 nM | -22% | 21 mmHg | 11% | -65 beats min-1 | –
16 | Cc1ccc2c(c1)N(C)CC(C1=NCCN1)O2 (centres undefined) | > 1 µM | 70 nM | -37% | -32 mmHg | -175% | -127 beats min-1 | Max delta HR [9]: -77 beats min-1; Variation [9]: -23%; Max delta MAP [10]: -18 mmHg; Variation [10]: -10%; Max delta HR [7]: -32 beats min-1; Variation [7]: -10%; Max delta HR [11]: -11 beats min-1; Variation [11]: -3%; Max delta MAP [8]: -43 mmHg; Variation [8]: -23%; Ki [6]: 1.99 nM; Max delta MAP [12]: -53 mmHg; Variation [12]: -28%
17 | COc1cc(=O)n2c3c(ccc(C)c13)OC(C1=NCCN1)C2 (centres undefined) | 9.4 µM | 6800 nM | -6% | -1 mmHg | 0% | -17 beats min-1 | –
18 | CN1CC(C2=NCCN2)Oc2ccc(C(F)(F)F)cc21 (centres undefined) | > 10 µM | 263 nM | -43% | -32 mmHg | -18% | -134 beats min-1 | –
19 | CN1CC(C2=NCCN2)Oc2c1ccc1ccccc21 (centres undefined) | > 10 µM | – | -24% | -14 mmHg | -8% | -80 beats min-1 | –
20 | Cc1cccc2c1N(C)CC(C1=NCCN1)O2 (centres undefined) | 4.74 µM | 145 nM | -16% | 47 mmHg | 23% | -52 beats min-1 | –
21 | Cc1cc2c(cc1C)N(C)CC(C1=NCCN1)O2 (centres undefined) | 5.66 µM | 26 nM | -33% | -8 mmHg | -5% | -100 beats min-1 | –
22 | COc1ccc2c(c1)N(C)CC(C1=NCCN1)O2 (centres undefined) | > 10 µM | 287 nM | -18% | -14 mmHg | -8% | -54 beats min-1 | –
23 | c1ccc(CN2CC(C3=NCCN3)Oc3ccccc32)cc1 (centres undefined) | 3.5 µM | 1300 nM | -7% | -4 mmHg | -2% | -21 beats min-1 | Ki [6]: 1600 nM
24 | c1cc2c3c(c1)ccn3CC(C1=NCCN1)O2 (centres undefined) | > 1 µM | 360 nM | -14% | -24 mmHg | -14% | -45 beats min-1 | –
25 | Cc1cc(C)c2c(c1)N(C)CC(C1=NCCN1)O2 (centres undefined) | > 1 µM | 12.4 nM | – | – | – | – | Max delta MAP [13]: inactive; Variation [13]: inactive
26 | CN1CC(C2=NCCN2)Oc2cc3ccccc3cc21 (centres undefined) | > 10 µM | 402 nM | -11% | -17 mmHg | -9% | -37 beats min-1 | –
27 | CN1CC(C2=NCCN2)Oc2ccc(F)cc21 (stereo in doubt; 4h) | 5.91 µM | 104 nM | -44% | -6 mmHg | -36% | -139 beats min-1 | Max delta HR [9]: -61 beats min-1; Variation [9]: -18%; Max delta MAP [10]: -34 mmHg; Variation [10]: -18%; Max delta HR [7]: -43 beats min-1; Variation [7]: -12%; Max delta HR [11]: 25 beats min-1; Variation [11]: 7%; Max delta MAP [8]: -56 mmHg; Variation [8]: -29%; Max delta MAP [12]: -81 mmHg; Variation [12]: -44%
28 | CN1CC(C2=NCCN2)Oc2ccc(CO)cc21 (centres undefined) | > 10 µM | 10.4 nM | – | – | – | – | –
29 | c1cc2c3c(c1)OC(C1=NCCN1)CN3CC2 (centres undefined) | > 10 µM | 28.6 nM | -25% | -56 mmHg | -30% | -103 beats min-1 | Max delta MAP [10]: -19 mmHg; Variation [10]: -10%; Max delta HR [7]: -94 beats min-1; Variation [7]: -27%; Max delta HR [11]: -50 beats min-1; Variation [11]: -14%; Max delta MAP [8]: -48 mmHg; Variation [8]: -25%
30 | c1cc2c3c(c1)OC(C1=NCCN1)CN3CCC2 (centres undefined) | 0.71 µM | 340 nM | -24% | -34 mmHg | -20% | -77 beats min-1 | –
